In ChEMBL document CHEMBL3774328, “Optimization by Molecular Fine Tuning of Dihydro-β-agarofuran Sesquiterpenoids as Reversers of P-Glycoprotein-Mediated Multidrug Resistance” (J Med Chem, 2016):

What was measured:
[1] = target: T1, ATP-dependent translocase ABCB1 (Homo sapiens, UniProt P08183); experiment: Inhibition of human MDR1 expressed in mouse NIH/3T3 cells assessed as inhibition of daunomycin efflux incubated for 30 mins by flow cytometry; format: cell-based, NIH3T3
How it was run: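 Ki for DNM efflux. MDR1-G185 NIH-3T3 cells were incubated 30 min at 37 °C with DNM (2 μM) and varying compound concentrations, then read by flow cytometry. Fluorescence was converted to % P-gp inhibition, normalized to cells treated with 5 mM sodium orthovanadate (100%). Ki was fitted from I = (Imax × S)/(Ki + S). Mean ± SD of three independent experiments in triplicate.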

[2] = Intrinsic cytotoxicity against mouse NIH/3T3 cells transfected with human MDR1 by MTT assay; format: ADME, cell-based, NIH3T3
How it was run: (§1)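 Intrinsic cytotoxicity was measured by MTT in parental NIH-3T3 and MDR1-G185 cells. CC50 came from a four-parameter logistic fit. The top tested concentration was 60 μM, limited by DMSO toxicity, and growth at 60 μM is given as % of untreated control. Mean ± SD of three independent experiments in duplicate.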

[3] = Intrinsic cytotoxicity against mouse NIH/3T3 cells by MTT assay; format: cell-based, NIH3T3; how it was run: as §1
[4] = target: T1, ATP-dependent translocase ABCB1; experiment: Inhibition of human MDR1 expressed in mouse NIH/3T3 cells assessed as reduction in daunomycin IC50 at 1 uM by MTT assay; format: cell-based; conditions: nih3t3, 1 µM
How it was run: (§2)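 Parental NIH-3T3 and MDR1-G185 cells were grown in DMEM with 10% iFBS. They were exposed to increasing DNM or VLB (up to 500 ng/mL) with or without compound at fixed 1, 3 or 10 μM. Growth was read by MTT, and IC50 came from a four-parameter logistic fit. Mean ± SD of two independent experiments in triplicate.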

[5] = target: T1, ATP-dependent translocase ABCB1; experiment: Inhibition of human MDR1 expressed in mouse NIH/3T3 cells assessed as reduction in daunomycin IC50 at 3 uM by MTT assay; format: cell-based; conditions: nih3t3, 3 µM
How it was run: as §2, with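 “fit. Reversal index = IC50 without compound / IC50 with compound in MDR1 cells.” for “fit.”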

[6] = target: T1, ATP-dependent translocase ABCB1; experiment: Inhibition of human MDR1 expressed in mouse NIH/3T3 cells assessed as reduction in daunomycin IC50 at 10 uM by MTT assay; format: cell-based; conditions: nih3t3, 10 µM
How it was run: as §2, with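 “fit. Reversal index = IC50 without compound / IC50 with compound in MDR1 cells.” for “fit.”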

[7] = target: T1, ATP-dependent translocase ABCB1; experiment: Inhibition of human MDR1 expressed in mouse NIH/3T3 cells assessed as reduction in vinblastine IC50 at 1 uM by MTT assay; format: cell-based; conditions: nih3t3, 1 µM
How it was run: as §2, with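 “fit. Reversal index = IC50 without compound / IC50 with compound in MDR1 cells.” for “fit.”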

[8] = target: T1, ATP-dependent translocase ABCB1; experiment: Inhibition of human MDR1 expressed in mouse NIH/3T3 cells assessed as reduction in vinblastine IC50 at 3 uM by MTT assay; format: cell-based; conditions: nih3t3, 3 µM
How it was run: as §2, with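 “fit. Reversal index = IC50 without compound / IC50 with compound in MDR1 cells.” for “fit.”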

[9] = target: T1, ATP-dependent translocase ABCB1; experiment: Inhibition of human MDR1 expressed in mouse NIH/3T3 cells assessed as reduction in vinblastine IC50 at 10 uM by MTT assay; format: cell-based; conditions: nih3t3, 10 µM
How it was run: as §2, with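 “fit. Reversal index = IC50 without compound / IC50 with compound in MDR1 cells.” for “fit.”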

[10] = Intrinsic cytotoxicity against mouse NIH/3T3 cells assessed as cell growth at 60 uM by MTT assay; format: cell-based, NIH3T3; conditions: read-out: Activity; how it was run: as §1
[11] = target: T1, ATP-dependent translocase ABCB1; experiment: Inhibition of human MDR1 expressed in mouse NIH/3T3 cells assessed as daunomycin retention at 10 uM incubated for 30 mins by flow cytometry; format: cell-based; design: scale not given: the % may be the effect or the level left; conditions: nih3t3, 0.5 h
How it was run: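 DNM retention by flow cytometry. MDR1-G185 NIH-3T3 cells in log phase were seeded 24 h before at 10^5 cells/well. They were incubated 30 min at 37 °C in DMEM + 10% iFBS with DNM (2 μM), with or without compound (10 μM). Cells were then washed twice in ice-cold PBS, trypsinized and read immediately for single-cell fluorescence.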

T1 sequence (P08183 whole entry): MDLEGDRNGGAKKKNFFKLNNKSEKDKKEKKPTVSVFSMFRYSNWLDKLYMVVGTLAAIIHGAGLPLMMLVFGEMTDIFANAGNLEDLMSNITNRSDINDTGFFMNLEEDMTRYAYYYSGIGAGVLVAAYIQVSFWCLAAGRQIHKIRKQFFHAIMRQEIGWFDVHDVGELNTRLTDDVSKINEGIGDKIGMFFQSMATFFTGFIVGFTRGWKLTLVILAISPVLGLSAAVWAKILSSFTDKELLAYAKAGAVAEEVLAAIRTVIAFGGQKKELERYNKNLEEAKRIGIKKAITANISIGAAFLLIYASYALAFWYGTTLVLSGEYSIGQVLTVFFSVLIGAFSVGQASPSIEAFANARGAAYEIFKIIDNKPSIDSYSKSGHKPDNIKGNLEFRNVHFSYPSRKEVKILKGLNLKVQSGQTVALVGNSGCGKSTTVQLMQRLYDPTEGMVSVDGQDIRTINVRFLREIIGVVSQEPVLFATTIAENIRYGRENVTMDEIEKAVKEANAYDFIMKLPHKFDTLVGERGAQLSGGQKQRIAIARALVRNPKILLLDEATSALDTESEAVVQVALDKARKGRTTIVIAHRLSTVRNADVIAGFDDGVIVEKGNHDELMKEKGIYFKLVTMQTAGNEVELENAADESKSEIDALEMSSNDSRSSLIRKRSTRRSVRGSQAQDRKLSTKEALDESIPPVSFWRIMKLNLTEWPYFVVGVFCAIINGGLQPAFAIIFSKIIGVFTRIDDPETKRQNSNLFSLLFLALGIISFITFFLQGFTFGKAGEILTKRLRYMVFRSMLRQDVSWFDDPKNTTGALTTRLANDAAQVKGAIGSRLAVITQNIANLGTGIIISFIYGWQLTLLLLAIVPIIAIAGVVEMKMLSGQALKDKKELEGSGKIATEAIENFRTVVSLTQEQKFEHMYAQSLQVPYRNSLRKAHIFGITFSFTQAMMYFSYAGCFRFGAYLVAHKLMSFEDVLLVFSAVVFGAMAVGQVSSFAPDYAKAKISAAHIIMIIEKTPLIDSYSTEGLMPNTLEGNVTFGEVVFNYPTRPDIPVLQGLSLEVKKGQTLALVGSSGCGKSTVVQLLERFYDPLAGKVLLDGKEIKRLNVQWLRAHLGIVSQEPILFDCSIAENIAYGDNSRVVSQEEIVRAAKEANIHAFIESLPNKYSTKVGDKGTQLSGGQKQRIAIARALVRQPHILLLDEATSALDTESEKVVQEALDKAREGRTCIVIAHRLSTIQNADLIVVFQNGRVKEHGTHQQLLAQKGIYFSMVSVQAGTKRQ

| SMILES | Ki [1] [µM] | fold change (FC) [4] | fold change (FC) [5] | fold change (FC) [6] | fold change (FC) [7] | fold change (FC) [8] | fold change (FC) [9] | Activity [11] [%] | CC50 [2] [µM] | CC50 [3] [µM] | viability at 60 µM [10] [%] |
| --- | --- | --- | --- | --- | --- | --- | --- | --- | --- | --- | --- |
| CC(=O)O[C@H]1CC[C@](C)(O)[C@@]23OC(C)(C)[C@@H](C2=O)[C@H](OC(=O)/C=C/c2ccccc2)[C@H](OC(=O)c2ccccc2)[C@]13C | 0.63 | 5.2 | 10.4 | 15.9 | 11.6 | 29.4 | 106.3 |  | 34.8 | 18.9 |  |
| CC(=O)O[C@H]1CC[C@@H](C)[C@]23OC(C)(C)[C@H]([C@H](OC(=O)CCc4ccccc4)[C@H](OC(=O)c4ccccc4)[C@]12C)[C@H]3O | 0.4 |  |  |  |  |  |  |  | 14.2 | > 60 | 72.3 |
| C=C1CC[C@H](OC(C)=O)[C@@]2(C)[C@@H](OC(=O)c3ccccc3)[C@@H](OC(=O)/C=C/c3ccccc3)[C@@H]3[C@@H](OC(=O)CCl)[C@]12OC3(C)C |  |  |  |  |  |  |  | 66 |  |  |  |
| CC(=O)O[C@H]1CC[C@](C)(O)[C@]23OC(C)(C)[C@H]([C@H](OC(=O)/C=C/c4ccccc4)[C@H](OC(=O)c4ccccc4)[C@]12C)[C@H]3OC(=O)CCC(=O)OC1CCCCC1O (stereo partly specified) | 0.46 | 3.9 | 11 | 12.8 | 9.9 | 40.3 | 107.8 |  | 19.9 | 24.3 |  |
| CC(=O)O[C@H]1CC[C@](C)(O)[C@]23OC(C)(C)[C@H]([C@H](OC(=O)/C=C\c4ccccc4)[C@H](OC(=O)c4ccccc4)[C@]12C)[C@H]3OC(C)=O |  | 7 | 24 | 30.3 | 12.1 | 19.7 | 77 |  | 22.9 | 12 |  |
| CC(=O)O[C@H]1CC[C@](C)(O)[C@]23OC(C)(C)[C@H]([C@H](OC(=O)/C=C/c4ccccc4)[C@H](OC(=O)c4ccccc4)[C@]12C)[C@H]3OC(=O)CCC(=O)OCCO | 0.5 | 2.6 | 7.5 | 10.6 | 6.5 | 26.8 | 145.9 |  | 29.2 | 27.7 |  |
| CCC(C)C(=O)O[C@@H]1[C@H]2[C@H](OC(=O)/C=C/c3ccccc3)[C@H](OC(=O)c3ccccc3)[C@]3(C)[C@@H](OC(C)=O)CC[C@](C)(O)[C@@]13OC2(C)C (stereo partly specified) | 0.41 |  |  |  |  |  |  |  | 13.2 | > 60 | 57.3 |
| CC(=O)O[C@H]1CC[C@](C)(Cl)[C@]23OC(C)(C)[C@H]([C@H](OC(=O)/C=C/c4ccccc4)[C@H](OC(=O)c4ccccc4)[C@]12C)[C@H]3Cl | 1.34 | 5.2 | 12.9 | 14.8 | 11.6 | 33 | 113.9 |  | 31.4 | 43.7 |  |
| CCCC(=O)O[C@@H]1[C@H]2[C@H](OC(=O)/C=C/c3ccccc3)[C@H](OC(=O)c3ccccc3)[C@]3(C)[C@@H](OC(C)=O)CC[C@](C)(O)[C@@]13OC2(C)C | 0.32 |  |  |  |  |  |  |  | 18.3 | 44.9 |  |
| C=C1CC[C@H](OC(C)=O)[C@@]2(C)[C@@H](OC(=O)c3ccccc3)[C@@H](OC(=O)/C=C/c3ccccc3)[C@@H]3[C@@H](O)[C@]12OC3(C)C |  |  |  |  |  |  |  | 66 |  |  |  |
| CC(=O)O[C@H]1CC[C@](C)(O)[C@]23OC(C)(C)[C@H]([C@H](OC(=O)/C=C/c4ccccc4)[C@H](OC(=O)c4ccccc4)[C@]12C)[C@H]3OC(=O)c1ccccc1 | 0.5 | 6.2 | 10.1 | 17.5 | 13.9 | 33.6 | 126.2 |  | 30.6 | > 60 | 64.1 |
| COC(=O)CCCC(=O)O[C@@H]1[C@H]2[C@H](OC(=O)/C=C/c3ccccc3)[C@H](OC(=O)c3ccccc3)[C@]3(C)[C@@H](OC(C)=O)CC[C@](C)(O)[C@@]13OC2(C)C | 0.61 | 6 | 12.3 | 15.9 | 7.5 | 37.7 | 103.6 |  | 28.2 | > 60 | 71.3 |
| C=C1CC[C@H](OC(C)=O)[C@@]2(C)[C@@H](OC(=O)c3ccccc3)[C@@H](OC(=O)/C=C/c3ccccc3)[C@@H]3[C@@H](OS(C)(=O)=O)[C@]12OC3(C)C |  |  |  |  |  |  |  | 66 |  |  |  |
| CC(=O)O[C@H]1CC[C@](C)(O)[C@]23OC(C)(C)[C@H]([C@H](OC(=O)/C=C\c4ccccc4)[C@H](OC(=O)c4ccccc4)[C@]12C)[C@H]3OC(=O)c1cnccn1 | 0.42 | 3.2 | 5.2 | 9 | 5.2 | 18.7 | 39.6 |  | 31.2 | > 60 | 68.3 |
| CC(=O)O[C@H]1CC[C@](C)(O)[C@]23OC(C)(C)[C@H]([C@H](OC(=O)CCc4ccccc4)[C@H](OC(=O)c4ccccc4)[C@]12C)[C@H]3O | 0.47 | 3.3 | 8.1 | 11.6 | 11.1 | 23.6 | 43.8 |  | 30.3 | 25.4 |  |

More lines, main results first:

| Ki [1] [µM] | fold change (FC) [4] | fold change (FC) [5] | fold change (FC) [6] | fold change (FC) [7] | fold change (FC) [8] | fold change (FC) [9] | Activity [11] [%] | SMILES | CC50 [2] [µM] | CC50 [3] [µM] | viability at 60 µM [10] [%] |
| --- | --- | --- | --- | --- | --- | --- | --- | --- | --- | --- | --- |
| 0.29 |  |  |  |  |  |  | 83 | CC(=O)O[C@H]1CC[C@](C)(O)[C@]23OC(C)(C)[C@H]([C@H](OC(=O)/C=C/c4ccccc4)[C@H](OC(=O)c4ccccc4)[C@]12C)[C@H]3OC(C)=O | 18.3 | 26.3 |  |
| 0.24 |  |  |  |  |  |  |  | CC(=O)O[C@H]1CC[C@](C)(O)[C@]23OC(C)(C)[C@H]([C@H](OC(=O)/C=C/c4ccccc4)[C@H](OC(=O)c4ccccc4)[C@]12C)[C@H]3OC(=O)C1CC1 | 11.2 | 50.3 |  |
| 0.31 | 5.7 | 10.9 | 16.1 | 21.1 | 49.6 | 173.4 |  | CC(=O)O[C@H]1CC[C@](C)(OC(=O)CN2CCOCC2)[C@]23OC(C)(C)[C@H]([C@H](OC(=O)/C=C/c4ccccc4)[C@H](OC(=O)c4ccccc4)[C@]12C)[C@H]3OC(C)=O | 33.1 | 36.2 |  |
| 0.26 |  |  |  |  |  |  |  | CCOC(=O)CCC(=O)O[C@@H]1[C@H]2[C@H](OC(=O)/C=C/c3ccccc3)[C@H](OC(=O)c3ccccc3)[C@]3(C)[C@@H](OC(C)=O)CC[C@](C)(O)[C@@]13OC2(C)C | 15.3 | 58.9 |  |
| 0.25 | 4.1 | 14.5 | 14.7 | 15.5 | 30.1 | 59.5 |  | CC(=O)O[C@H]1CC[C@](C)(O)[C@]23OC(C)(C)[C@H]([C@H](OC(=O)/C=C\c4ccccc4)[C@H](OC(=O)c4ccccc4)[C@]12C)[C@H]3OC(=O)c1ccccc1 | 25.9 | 27.2 |  |
| 0.31 |  |  |  |  |  |  |  | CC(=O)O[C@H]1CC[C@](C)(O)[C@]23OC(C)(C)[C@H]([C@H](OC(=O)/C=C/c4ccccc4)[C@H](OC(=O)c4ccccc4)[C@]12C)[C@H]3OC(=O)CBr | 5.7 | 8.6 |  |
| 0.23 |  |  |  |  |  |  |  | COC(=O)CCC(=O)O[C@@H]1[C@H]2[C@H](OC(=O)/C=C/c3ccccc3)[C@H](OC(=O)c3ccccc3)[C@]3(C)[C@@H](OC(C)=O)CC[C@](C)(O)[C@@]13OC2(C)C | 17.6 | 36.4 |  |
